For eight molecules, IC50 and Ratio IC50 results are on record in ChEMBL document CHEMBL3108771, “Crystal Structures of PI3Kα Complexed with PI103 and Its Derivatives: New Directions for Inhibitors Design” (ACS Med Chem Lett, 2014).

In assay [1] the target is T1, Phosphatidylinositol 4,5-bisphosphate 3-kinase catalytic subunit alpha isoform (Homo sapiens, UniProt P42336). The assay is described as follows: Inhibition of N-terminal His-6-tagged full length human PI3Kalpha expressed in baculovirus-infected sf9 cells after 30 mins by TR-FRET assay. The method in brief: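 IC50 is the mean of at least three independent experiments, each run in duplicate. Typical variation was below 20%.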
T1 sequence (P42336 whole entry, canonical isoform): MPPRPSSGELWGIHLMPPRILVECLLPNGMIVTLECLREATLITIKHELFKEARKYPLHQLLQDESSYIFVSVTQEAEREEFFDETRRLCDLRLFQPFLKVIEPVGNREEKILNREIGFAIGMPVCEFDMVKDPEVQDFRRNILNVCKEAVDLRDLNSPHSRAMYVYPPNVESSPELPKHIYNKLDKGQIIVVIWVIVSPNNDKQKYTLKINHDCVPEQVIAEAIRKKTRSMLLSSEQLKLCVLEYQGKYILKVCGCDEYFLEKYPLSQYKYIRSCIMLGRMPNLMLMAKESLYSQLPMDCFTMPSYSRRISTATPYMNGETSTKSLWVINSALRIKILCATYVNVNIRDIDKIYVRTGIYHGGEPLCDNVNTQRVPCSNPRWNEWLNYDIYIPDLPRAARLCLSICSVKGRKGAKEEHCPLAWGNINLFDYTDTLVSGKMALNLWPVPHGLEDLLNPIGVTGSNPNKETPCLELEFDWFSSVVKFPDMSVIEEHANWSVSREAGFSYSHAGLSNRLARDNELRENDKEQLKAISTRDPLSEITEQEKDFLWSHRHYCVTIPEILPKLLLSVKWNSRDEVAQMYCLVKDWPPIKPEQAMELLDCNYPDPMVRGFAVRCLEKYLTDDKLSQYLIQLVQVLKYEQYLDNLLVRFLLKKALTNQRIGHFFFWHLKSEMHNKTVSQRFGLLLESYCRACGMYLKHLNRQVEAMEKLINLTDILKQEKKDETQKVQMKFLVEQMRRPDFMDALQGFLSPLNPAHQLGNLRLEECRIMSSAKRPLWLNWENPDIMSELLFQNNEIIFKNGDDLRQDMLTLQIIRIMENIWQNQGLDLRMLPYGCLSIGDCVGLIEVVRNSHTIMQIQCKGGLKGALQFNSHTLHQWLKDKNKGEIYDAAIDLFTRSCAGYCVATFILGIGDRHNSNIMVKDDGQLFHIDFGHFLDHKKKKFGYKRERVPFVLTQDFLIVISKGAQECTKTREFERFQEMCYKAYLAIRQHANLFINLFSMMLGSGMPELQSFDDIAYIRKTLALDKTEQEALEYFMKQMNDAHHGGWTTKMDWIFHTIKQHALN

Assay [2] addresses Phosphatidylinositol 4,5-bisphosphate 3-kinase catalytic subunit alpha isoform (Homo sapiens, UniProt P42336, M772A). The assay is described as follows: Inhibition of GST-tagged full length human PI3Kalpha M772A mutant expressed in baculovirus-infected sf9 cells after 30 mins by TR-FRET assay. The method in brief: (§1)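 Each mutant PI3Kα was expressed and purified in-house. IC50 is the mean of at least three independent experiments, each run in duplicate.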

Assay [3] deals with Phosphatidylinositol 4,5-bisphosphate 3-kinase catalytic subunit alpha isoform (Homo sapiens), P42336 [D810A]. Put plainly: Ratio of PI103 IC50 to compound IC50 for full length human PI3Kalpha D810A mutant. The method in brief: (§2)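 Inhibitor IC50s were determined against wild-type PI3Kα and the M772A, D810A and Y836A mutants. The mutants were expressed and purified in-house. […] Fold change is the PI103 IC50 divided by the compound IC50 on the same enzyme form.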
Chain of Phosphatidylinositol 4,5-bisphosphate 3-kinase catalytic subunit alpha isoform (Homo sapiens), P42336 [D810A] (P42336 whole entry D810A, canonical isoform): as the sequence (P42336 whole entry, canonical isoform) above, with D810A counted along it

In assay [4] the target is Phosphatidylinositol 4,5-bisphosphate 3-kinase catalytic subunit alpha isoform (Homo sapiens, UniProt P42336, D810A). Put plainly: Inhibition of GST-tagged full length human PI3Kalpha D810A mutant expressed in baculovirus-infected sf9 cells after 30 mins by TR-FRET assay. The method in brief:
as §1

For assay [5], the system named is Phosphatidylinositol 4,5-bisphosphate 3-kinase catalytic subunit alpha isoform (Homo sapiens), P42336 [Y836A]. The assay is described as follows: Ratio of PI103 IC50 to compound IC50 for full length human PI3Kalpha Y836A mutant. In short, it runs like this:
as §2

In assay [6] the test system is Phosphatidylinositol 4,5-bisphosphate 3-kinase catalytic subunit alpha isoform (Homo sapiens), P42336 [M772A]. Put plainly: Ratio of PI103 IC50 to compound IC50 for full length human PI3Kalpha M772A mutant. The method in brief: as §2
Chain of Phosphatidylinositol 4,5-bisphosphate 3-kinase catalytic subunit alpha isoform (Homo sapiens), P42336 [M772A] (P42336 whole entry M772A, canonical isoform): as the sequence (P42336 whole entry, canonical isoform) above, with M772A counted along it
In assay [7] the target is Phosphatidylinositol 4,5-bisphosphate 3-kinase catalytic subunit alpha isoform (Homo sapiens, UniProt P42336, Y836A). The assay is described as follows: Inhibition of GST-tagged full length human PI3Kalpha Y836A mutant expressed in baculovirus-infected sf9 cells after 30 mins by TR-FRET assay. In short, it runs like this:
as §1

Assay [8] has as its target T1, Phosphatidylinositol 4,5-bisphosphate 3-kinase catalytic subunit alpha isoform. Put plainly: Ratio of PI103 IC50 to compound IC50 for full length human PI3Kalpha. The method in brief:
as §2

SMILES strings stand for the structures.

Chain of Phosphatidylinositol 4,5-bisphosphate 3-kinase catalytic subunit alpha isoform (Homo sapiens, UniProt P42336, D810A) (P42336 whole entry D810A, canonical isoform): as the sequence (P42336 whole entry, canonical isoform) above, with D810A counted along it
Chain of Phosphatidylinositol 4,5-bisphosphate 3-kinase catalytic subunit alpha isoform (Homo sapiens, UniProt P42336, Y836A) (P42336 whole entry Y836A, canonical isoform): as the sequence (P42336 whole entry, canonical isoform) above, with Y836A counted along it
Chain of Phosphatidylinositol 4,5-bisphosphate 3-kinase catalytic subunit alpha isoform (Homo sapiens), P42336 [Y836A] (P42336 whole entry Y836A, canonical isoform): as the sequence (P42336 whole entry, canonical isoform) above, with Y836A counted along it
Chain of Phosphatidylinositol 4,5-bisphosphate 3-kinase catalytic subunit alpha isoform (Homo sapiens, UniProt P42336, M772A) (P42336 whole entry M772A, canonical isoform): as the sequence (P42336 whole entry, canonical isoform) above, with M772A counted along it

Turning to `O=[N+]([O-])c1cc(O)cc(-c2nc(N3CCOCC3)c3oc4ncccc4c3n2)c1`, the IC50 in assay [1] is more than 10000 nM. As for `Oc1cc(Br)cc(-c2nc(N3CCOCC3)c3oc4ncccc4c3n2)c1`, in assay [1], the IC50 was 1210 nM. Take `Oc1cc(O)cc(-c2nc(N3CCOCC3)c3oc4ncccc4c3n2)c1`: the IC50 in assay [1] came out at 5.9 nM; in assay [2] it was 53.4 nM; in assay [4], 61.3 nM; in assay [7], 140 nM. Moreover, the Ratio IC50 in assay [3] came to 1.2; in assay [5] it was 5.7; in assay [6], 19.4; in assay [8], 3. The molecule `Oc1cc(-c2nc(N3CCOCC3)c3oc4ncccc4c3n2)cc(C(F)(F)F)c1` yielded an IC50 in assay [1] of more than 10000 nM. In the case of `Oc1cc(Cl)cc(-c2nc(N3CCOCC3)c3oc4ncccc4c3n2)c1`, in assay [1], the IC50 stood at 990 nM. Consider `Nc1cc(O)cc(-c2nc(N3CCOCC3)c3oc4ncccc4c3n2)c1`, for which, in assay [1], the IC50 was 20.6 nM. For `Cc1cc(O)cc(-c2nc(N3CCOCC3)c3oc4ncccc4c3n2)c1`, in assay [1], the IC50 is more than 10000 nM.

With `Oc1cc(F)cc(-c2nc(N3CCOCC3)c3oc4ncccc4c3n2)c1`, in assay [1], the IC50 stood at 40.9 nM.
